# bCat nuc transl – modulators of beta-catenin nuclear translocation, primary screen, imaging, HeLa cells, immunofluorescence, high-content. nuclear translocation activity, % at 5 µM. hit rate 0.3% among 190,000;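 active = nuclear translocation activity above 50% at 5 µM, with a well cell count of 50 or more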;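 note: per-cell ratio of nuclear to cytoplasmic median beta-catenin stain intensity; plate controls were DMSO negative control for no effect and GSK-3 inhibitor IX positive control for full effect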
#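 Test system: human HeLa cells, endogenous beta-catenin. Times: 24 h compound exposure, 37°C. Measured by: beta-catenin immunofluorescence imaging with DAPI.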
# Yeast lifespan up – compounds extending yeast replicative lifespan, primary screen, S. cerevisiae, OD615. S. cerevisiae growth with nicotinamide; deaD strain in restrictive glucose medium. inhibition of the nicotinamide effect, % at 10 µM. hit rate 0.68% among 130,000. AID 775, 2007;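 active = inhibition above a set limit, placed 3 SD over the median of all compounds, cut at about 26% in these data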;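 note: 0% = nicotinamide-treated wells and 100% = cells grown without nicotinamide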
#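 Buffer or medium: CSMM-D glucose medium, restrictive; test system: modified budding yeast, DeaD strain; compound: single dose 10 µM compound, 0.25% DMSO; schedule: culture preincubation 4 h, compound exposure 48 h, both 30 °C; detection: optical density (absorbance) at 615 nm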
# MT stabilizer – microtubule stabilizers in HeLa cells, primary screen, imaging, high-content imaging; HeLa tubulin immunostaining HCS, 24 h; share of cells brighter than vehicle mean+2SD; % tubulin-high responders, % at 10 µM; hit rate 0.83% among 200,000; AID 2205, 2009;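 active = plate Z-score above 3 for both tubulin-high and condensed-nucleus cell shares, with cell loss under 80%, at 10 µM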;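 note: anti alpha tubulin signal scored within the nucleus-defined area of each cell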
# RAM inhibit – inhibitors of the yeast RAM network, primary screen, dse1pr::URA3 reporter, 5-FOA selection | inhibition, % at 50 µM | hit rate 1.8% among 190,000 | S. cerevisiae dse1pr::URA3 reporter, 5-FOA growth OD615, 2 d; analog-sensitive cbk1-as2 kinase mutant strain | AID 868, 2007;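 active = inhibition above a set limit, 3 SD over mean compound inhibition, cut at about 8.4% in these data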;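 note: 0% = DMSO-only wells with no growth and 100% = 10 µM 1-NA-PP1 full growth; inhibition rescues growth on 5-FOA so higher OD means more RAM inhibition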
# HMGR II inh – inhibitors of E. faecalis class II HMGR, primary screen, biochemical, Enterococcus faecalis; HMG-CoA reductase (Enterococcus faecalis, mvaE); purified E. faecalis HMGR, NADPH absorbance 340 nm kinetic; inhibition, % at 10 µM; hit rate 0.41% among 190,000;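 active = inhibition above a set limit, the median over all tested compounds plus 3 SD, cut at about 9.5% in these data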;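 note: enzyme runs in reverse so mevalonate oxidation gives rising NADPH absorbance; 0% = complete reaction with DMSO and 100% = background rate lacking mevalonate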
# BB579 growth dn – growth inhibitors of yeast BB579 in restrictive medium, primary screen, yeast lifespan-shortening project, S. cerevisiae | OD615, 48 h | inhibition, % at 10 µM | hit rate 0.51% among 140,000 | AID 804, 2007;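 active = inhibition above a set limit, 3 SD over the mean compound inhibition, cut at about 44% in these data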
#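 Test system: DeaD yeast strain BB579 / Buffer or medium: restrictive glucose-based CSMM-D medium / Doses: single 10 µM dose / Schedule: 4 h cell preincubation, 48 h compound exposure, 30 °C humidified / Technique: culture absorbance at 615 nm / Controls: amphotericin B positive control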
# * marks the source's active call; other numbers are inactive results; nt = not tested or not shown. Rows were chosen to be rich in hits. Some 3.5% of all compounds tested hit in one or more screens of this group.
SMILES,bCat nuc transl,Yeast lifespan up,MT stabilizer,RAM inhibit,HMGR II inh,BB579 growth dn
C#Cc1ccc([C@@H]2C=C(C(=O)OCC=C)O[C@H](OCc3ccc(CO)cc3)C2)cc1,0,nt,4,10*,-3,nt
COC(=O)c1ccc(NC(=S)NC2CCc3ccccc32)cc1 (stereo not drawn),2,nt,2,2,-2,nt
Cc1ccc(NC(=O)c2c(O)c3ccccc3n(C)c2=O)nc1,-6,10,5,0,0,-62
O=C(CN1CCN(Cc2ccccc2)CC1)N1CCCc2c1c(=O)oc1ccc(O)cc21,0,2,35*,4,-2,-15
COc1c(F)c(F)c(C(=O)Nc2ccc3oc(-c4ccncc4)nc3c2)c(F)c1F,nt,-11,4,8.9*,-3,-14
C=CCn1c(SCc2c(C)noc2C)nc2ccccc2c1=O,nt,-3,27*,1,4,-18
Cn1c(=O)[nH]c(=O)c2c1nc(N1CCCCCC1)n2CCOc1ccccc1,1,nt,2,2,-3,nt
Cc1cc(=O)[nH]c(-n2nc(C)cc2C)n1,4,-26,4,-1,0,81*
COc1ccc(-c2csc(N(Cc3ccco3)C(=O)c3cccs3)n2)cc1,-1,nt,nt,nt,nt,nt
CCN1C(=O)CC(NCc2ccc(S(N)(=O)=O)cc2)C1=O (stereo not drawn),2,nt,nt,nt,nt,nt
Cc1n[nH]c(=O)n1-c1ccc(OCc2ccccc2)cc1,2,nt,1,2,4,nt
Cc1ccc(S(=O)(=O)N2CCCC2C(=O)OCc2ccccc2)cc1 (stereo not drawn),1,8,2,9.4*,0,-10
O=S(=O)(N/N=C\c1ccc(-c2ccccc2Cl)o1)c1ccccc1,1,nt,4,10*,-3,-44
CC1=C(C(=O)OCc2ccccc2)C(c2ccccc2-c2ccccc2)NC(=O)N1CCCCCC(=O)O (stereo not drawn),-2,11,5,4,5,-60
CCC(C)Oc1nc2ccccc2nc1NS(=O)(=O)c1ccccc1 (stereo not drawn),-16,26*,2,3,-6,-39
O=S(=O)(Nc1nc2ccccc2nc1Cl)c1ccccc1,0,30*,1,0,-8,-4
Cc1cc2sc3ccccc3c(=O)c2c(C)c1O,3,nt,4,1,-1,nt
Cc1ccc(OCC(=O)NN=C2c3ccccc3-c3ccccc32)cc1,-1,-4,2,2,-6,-26
CCOc1ccccc1-n1nnnc1SCc1nc2ccccc2s1,0,12,3,9.9*,-2,-65
O=C(Oc1ccc2c3c(c(=O)oc2c1)CCC3)c1ccco1,0,-12,2,4,-6,-14
COc1ccc(-c2n(Cc3ccccc3)c3ccccc3[n+]2Cc2ccccc2)cc1,0,nt,11*,3,-7,nt
CCC(C)C(=O)Nn1c(C2CC2)nc2cc(OC)c(OC)cc2c1=O (stereo not drawn),-1,nt,5,1,-7,nt
Cn1c(SCC(=O)N/N=C/c2ccco2)nc2ccccc21,5,nt,4,1,-3,nt
Cc1cnc(NC(=O)c2c(O)c3cccc4c3n(c2=O)CCC4)s1,3,10,1,0,-3,-14
COc1cc(CN2CCCC(C(=O)c3ccc4c5c(cccc35)CC4)C2)cc(OC)c1O (stereo not drawn),-2,nt,3,0,-2,nt
SMILES,bCat nuc transl,Yeast lifespan up,MT stabilizer,RAM inhibit,HMGR II inh,BB579 growth dn
COc1ccccc1N=c1oc2c(OC)cccc2cc1C(=O)NCc1ccco1,-1,-9,6,1,-7,-44
O=C(N/N=C/c1cccc(Cl)c1)c1c(O)c2c([nH]c1=O)CCCC2,0,nt,nt,nt,nt,nt
NC(=O)CNc1n[nH]c(=S)[nH]c1=O,0,nt,2,0,-5,nt
O=C(N/N=C/c1ccc(F)cc1)c1ccccc1,0,nt,2,-1,-3,nt
COc1cccc(N(C(=O)Cn2nnc(-c3ccc(C)cc3)n2)C(C(=O)NC(C)(C)C)c2c[nH]c3ccccc23)c1 (stereo not drawn),nt,45*,2,5,0,-96
O=C(c1cc(COc2c(F)cccc2F)on1)N1CCC(c2ccccc2F)C1 (stereo not drawn),0,nt,1,6,-6,nt
COc1ccc(C2CC(c3ccccc3)=NN2C(=O)COC(=O)c2nc3nccc(C)n3n2)cc1 (stereo not drawn),-1,nt,6,1,-3,nt
COc1cc(NC(=S)NCCC(c2ccccc2)c2ccccc2)cc(OC)c1,-4,-4,4,9.1*,-4,13
CCNC(=O)NC(=O)C(C)OC(=O)Cc1coc2cc3c(cc12)CCC3 (stereo not drawn),-2,nt,3,5,-1,nt
Cc1nc2ccccc2c2c1C(=O)N(C)C2=O,-2,-9,3,0,-3,66*
CCCCCCC(=O)NNC(=O)c1c(O)c2ccccc2n(CC)c1=O,0,nt,3,4,-7,nt
Cc1cccc(-n2ncc3c(NCc4ccco4)ncnc32)c1,45,-10,28*,-1,-7,-25
O=C(N/N=C/c1ccsc1)c1cc(-c2cccs2)nc2ccccc12,1,-1,10*,0,-4,-48
O=C(COc1ccccc1)N1CCN=C1SCc1cccnc1,-1,-16,3,1,7,56*
Cc1ccc(NS(=O)(=O)c2ccc3c(c2)NC(=O)CC(=O)N3)cc1C,-3,nt,2,0,9.9*,nt
CCOC(=O)c1c(N)sc(C(O)(C(F)(F)F)C(F)(F)F)c1-c1ccc(F)cc1,-2,-12,2,-2,-1,48*
COc1cccc(-c2nn(C)c3sc(C(=O)NCc4ccc(C)o4)cc23)c1,1,-26,2,11*,-3,-48
OC(CNCc1cccc(Br)c1)c1ccccc1 (stereo not drawn),0,nt,2,2,-3,nt
Cc1onc(-c2ccccc2)c1CNS(=O)(=O)c1ccccc1[N+](=O)[O-],-5,nt,nt,nt,nt,nt
CC(=O)c1c(C)oc2ccc(N(C(=O)C3CCCCC3)S(=O)(=O)c3cc([N+](=O)[O-])ccc3C)cc12,0,-2,3,9.7*,-5,-31
O=C(NCCc1ccccc1)c1ccc(NCC2CCCO2)c([N+](=O)[O-])c1 (stereo not drawn),-1,nt,2,0,-4,nt
CC(NC(=O)c1ccnn1C)C1CCCO1 (stereo not drawn),2,nt,7,3,0,nt
Cc1ccc(C(=O)/C=C/c2ccccc2[N+](=O)[O-])cc1,0,nt,2,0,2,nt
CCOC(=O)Cc1csc(NC(=O)Cn2c(=O)oc3ccccc32)n1,1,nt,nt,nt,nt,nt
